PubChem BioAssay AID588798 (Johns Hopkins Ion Channel Center, 2011)
Calls of active or inactive are those of the source.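 Rule for the calls: active = peak inhibition of the KCNQ2 potassium channel above 30% at some tested dose, plus a fitted dose response curve; inactive = no inhibition at any dose, or no curve.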

Molecular target: Potassium voltage-gated channel subfamily KQT member 2 (Rattus norvegicus) (UniProt O88943)
Experiment: rat KCNQ2 channel inhibition, SAR follow-up, selectivity assay for KCNK9 inhibitor project, cell-based, FluxOR thallium flux, CRC set 3 (AID 588798)
Conditions: KCNQ2-expressing cells, FluxOR thallium flux fluorescence; for thallium flux ratio, lower = inhibition: at 30 µM (top of the series)
Outline: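 Schedule: 90 min dye load, 20 min compound exposure, room temperature. Assay system: KCNQ2-expressing CHO cells. Replication: duplicate or more. Compound dosing: concentration-response series. Evaluation: normalised fluorescence change ratio and IC50. Detection: kinetic thallium-flux fluorescence with FluxOR dye, 10 s baseline, 110 s post-stimulus.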

Chain of Potassium voltage-gated channel subfamily KQT member 2 (Rattus norvegicus) (O88943 whole entry, looked up): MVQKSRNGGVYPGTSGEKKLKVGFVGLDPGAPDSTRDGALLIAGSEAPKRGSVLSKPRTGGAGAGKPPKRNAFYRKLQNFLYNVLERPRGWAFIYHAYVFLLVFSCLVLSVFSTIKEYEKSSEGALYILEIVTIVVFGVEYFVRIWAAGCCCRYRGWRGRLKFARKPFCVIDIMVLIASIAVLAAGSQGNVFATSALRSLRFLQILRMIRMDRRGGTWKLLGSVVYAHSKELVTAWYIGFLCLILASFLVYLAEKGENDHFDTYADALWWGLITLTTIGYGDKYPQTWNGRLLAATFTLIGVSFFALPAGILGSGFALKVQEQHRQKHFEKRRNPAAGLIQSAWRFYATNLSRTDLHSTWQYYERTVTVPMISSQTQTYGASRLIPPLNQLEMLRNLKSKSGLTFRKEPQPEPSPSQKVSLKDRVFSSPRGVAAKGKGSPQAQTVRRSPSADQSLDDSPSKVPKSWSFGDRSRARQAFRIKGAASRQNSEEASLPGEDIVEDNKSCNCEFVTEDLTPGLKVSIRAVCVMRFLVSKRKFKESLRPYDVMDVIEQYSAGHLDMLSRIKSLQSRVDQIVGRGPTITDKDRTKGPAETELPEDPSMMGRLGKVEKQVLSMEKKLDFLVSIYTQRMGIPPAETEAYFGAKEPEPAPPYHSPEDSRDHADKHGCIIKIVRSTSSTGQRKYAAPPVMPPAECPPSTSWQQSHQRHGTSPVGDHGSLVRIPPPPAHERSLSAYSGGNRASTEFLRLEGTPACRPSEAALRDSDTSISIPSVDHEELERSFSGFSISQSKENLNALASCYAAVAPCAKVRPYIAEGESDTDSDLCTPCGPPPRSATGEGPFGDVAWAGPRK

thallium flux ratio, lower = inhibition | IC50 [µM] | SMILES
inactive | – | COc1cccc(C(=O)CSc2nnc(-c3ccco3)n2C(C)C2CC3CCC2C3)c1 (stereo not drawn)
inactive | – | COc1ccc(C(=O)CSc2nnc(-c3ccco3)n2C(C)C2CC3CCC2C3)cc1 (stereo not drawn)
inactive | – | C[C@@H](C1CCCCC1)n1c(-c2ccco2)n[nH]c1=S
inactive | – | CC(C1CC2CCC1C2)n1c(-c2cccnc2)n[nH]c1=S (stereo not drawn)
inactive | – | S=c1[nH]nc(-c2ccco2)n1CC1CC2CCC1C2 (stereo not drawn)
inactive | – | CC(C1CCCCC1)n1c(-c2ccco2)n[nH]c1=S (stereo not drawn)
inactive | – | CC(C1CC2CCC1C2)n1c(-c2ccccc2F)n[nH]c1=S (stereo not drawn)
inactive | – | CC(C1CC2CCC1C2)n1c(-c2ccco2)nnc1C(F)(F)F (stereo not drawn)
inactive | – | CC(C1CC2CCC1C2)n1c(SC(F)F)nnc1-c1ccco1 (stereo not drawn)
inactive | – | CC(C1CC2CCC1C2)n1c(SCC#N)nnc1-c1cccs1 (stereo not drawn)
inactive | – | CC(CC1CC2CCC1C2)n1c(-c2ccco2)n[nH]c1=S (stereo not drawn)
inactive | – | CC(C)c1ccccc1C(=O)Nc1cccc(NC(=O)c2ccccc2OC(F)(F)F)c1
inactive | – | CC(C1CC2CCC1C2)n1c(-c2ccco2)n[nH]c1=O (stereo not drawn)
inactive | – | COc1cccc(-c2n[nH]c(=S)n2C(C)C2CC3CCC2C3)c1OC (stereo not drawn)
inactive | – | CC(C1CC2CCC1C2)n1c(SCC(=O)c2ccc(Cl)c(Cl)c2)nnc1-c1ccco1 (stereo not drawn)

More lines, now with the values behind:

SMILES | thallium flux ratio, lower = inhibition | IC50 [µM]
CC(C1CC2CCC1C2)n1c(-c2ccc(N(C)C)cc2)n[nH]c1=S (stereo not drawn) | inactive | –
COc1cccc(-c2nnc(S(C)(=O)=O)n2C(C)C2CC3CCC2C3)c1 (stereo not drawn) | inactive | –
CC(C1CC2CCC1C2)n1c(-c2cccc(N(C)C)c2)n[nH]c1=S (stereo not drawn) | inactive | –
CC(C1C2CCC1CC2)n1c(-c2ccco2)n[nH]c1=S (stereo not drawn) | inactive | –
CC(C1CC2CCC1C2)n1c(-c2ccncc2)n[nH]c1=S (stereo not drawn) | inactive | –
CC(CCC1CCCC1)n1c(-c2ccco2)n[nH]c1=S (stereo not drawn) | inactive | –
CC(C1CC2CCC1C2)n1c(SCC(=O)c2ccc3c(c2)OCO3)nnc1-c1ccco1 (stereo not drawn) | inactive | –
C[C@H](C1CCCCC1)n1c(-c2ccco2)n[nH]c1=S | inactive | –
CC(C1CC2CCC1C2)n1c(SCc2ccccc2)nnc1-c1ccco1 (stereo not drawn) | – | 18
CC(C1CC2CCC1C2)n1c(-c2cccc(F)c2)n[nH]c1=S (stereo not drawn) | inactive | –
CSc1nnc(-c2ccco2)n1C(C)C1CC2CCC1C2 (stereo not drawn) | inactive | –
CC(C1CC2CCC1C2)N(C)C(=O)c1ccco1 (stereo not drawn) | inactive | –
CC(C1CC2CCC1C2)n1cnnc1-c1ccco1 (stereo not drawn) | inactive | –
COc1ccccc1C(=O)Nc1cc(NC(=O)c2ccccc2C(C)C)ccc1F | inactive | –
CC(C1CC2CCC1C2)n1c(-c2ccccn2)n[nH]c1=S (stereo not drawn) | inactive | –
CC(C)Oc1ccccc1C(=O)Nc1cccc(NC(=O)c2ccccc2OC(F)(F)F)c1 | inactive | –
CC(C1CC2CCC1C2)n1c(-c2ccco2)n[nH]c1=S (stereo not drawn) | inactive | –
COc1ccc(CCSc2nnc(-c3ccco3)n2C(C)C2CC3CCC2C3)cc1OC (stereo not drawn) | inactive | –
COc1cccc(Cc2n[nH]c(=S)n2C(C)C2CC3CCC2C3)c1 (stereo not drawn) | inactive | –
CC(c1cccc2ccccc12)n1c(-c2ccco2)n[nH]c1=S (stereo not drawn) | inactive | –
CC(C1CC2CCC1C2)n1c(-c2cccs2)n[nH]c1=S (stereo not drawn) | inactive | –
COc1ccc(C(=O)CSc2nnc(-c3ccco3)n2C(C)C2CC3CCC2C3)cc1OC (stereo not drawn) | inactive | –
COc1cc(OC)cc(-c2n[nH]c(=S)n2C(C)C2CC3CCC2C3)c1 (stereo not drawn) | inactive | –
CC(NC(=O)c1ccco1)C1CC2CCC1C2 (stereo not drawn) | inactive | –
CC(C1CC2CCC1C2)n1c(-c2cccn2C)n[nH]c1=S (stereo not drawn) | inactive | –
CC(C1CC2CCC1C2)n1c(SCC(=O)c2ccccc2)nnc1-c1ccco1 (stereo not drawn) | inactive | –
S=c1[nH]nc(-c2ccco2)n1C1CC2CCC1C2 (stereo not drawn) | inactive | –
COc1ccccc1C(=O)Nc1cccc(NC(=O)c2cccc3ccccc23)c1 | inactive | –
